Assay results as given in ChEMBL document CHEMBL1156834, “Syntheses and biological activities of KRN7000 analogues having aromatic residues in the acyl and backbone chains with varying stereochemistry” (Bioorg Med Chem Lett, 2010).
Activity calls are given as the source filed them.

How the values were obtained:
Assay type in all cases: cell-based
[1] = molecular target: T1, Antigen-presenting glycoprotein CD1d (Homo sapiens) (UniProt P15813); assay: Induction of CD1D-mediated IFN-gamma production in human iNKT cells expressing CD4 at 25 nM after 18 hrs by ELISA
T1 sequence (whole entry): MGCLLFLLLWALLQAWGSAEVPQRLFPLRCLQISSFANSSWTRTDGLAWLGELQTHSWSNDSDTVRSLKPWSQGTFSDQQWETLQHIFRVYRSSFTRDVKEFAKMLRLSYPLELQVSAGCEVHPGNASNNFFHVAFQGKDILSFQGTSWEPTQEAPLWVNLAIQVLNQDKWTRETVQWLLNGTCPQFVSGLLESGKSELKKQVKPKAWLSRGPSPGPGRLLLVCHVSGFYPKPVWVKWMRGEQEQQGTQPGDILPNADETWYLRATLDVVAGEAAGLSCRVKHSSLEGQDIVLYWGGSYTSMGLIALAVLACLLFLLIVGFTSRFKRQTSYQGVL
Method in brief: (§1)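 CD4⁺ human iNKT clone HDD11 with CD1d-transfected HeLa cells as APC, in RPMI-1640 plus 10% FBS. 2.5 × 10⁴ HeLa cells were pulsed with glycolipid for 18 h at 37 °C, washed, then given fresh glycolipid-free medium with 2.5 × 10⁴ iNKT cells. Supernatants were taken after a further 18 h at 37 °C, and cytokine was measured by capture ELISA.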

[2] = molecular target: T1, Antigen-presenting glycoprotein CD1d (Homo sapiens); assay: Induction of CD1D-mediated IL-13 production in human iNKT cells expressing CD4 at 25 nM after 18 hrs by ELISA; method in brief: as §1
[3] = molecular target: T1, Antigen-presenting glycoprotein CD1d (Homo sapiens); assay: Induction of CD1D-mediated IL-13 production in human iNKT cells expressing CD4 at 400 nM after 18 hrs by ELISA; method in brief: as §1
[4] = molecular target: T1, Antigen-presenting glycoprotein CD1d (Homo sapiens); assay: Induction of CD1D-mediated IL-4 production in human iNKT cells expressing CD4 at 25 nM after 18 hrs by ELISA; method in brief: as §1
[5] = molecular target: T1, Antigen-presenting glycoprotein CD1d (Homo sapiens); assay: Induction of CD1D-mediated IL-13 production in human iNKT cells expressing CD4 at 25 to 400 nM after 18 hrs by ELISA; method in brief: as §1
[6] = molecular target: T1, Antigen-presenting glycoprotein CD1d (Homo sapiens); assay: Induction of CD1D-mediated IL-4 production in human iNKT cells expressing CD4 at 25 to 400 nM after 18 hrs by ELISA; method in brief: as §1
[7] = molecular target: T1, Antigen-presenting glycoprotein CD1d (Homo sapiens); assay: Induction of CD1D-mediated IFN-gamma production in human iNKT cells expressing CD4 at 25 to 400 nM after 18 hrs by ELISA; method in brief: as §1

Measured: Activity

CCCCCCCCCCCCCCC[C@H](O)[C@H](CO[C@H]1O[C@H](CO)[C@H](O)[C@H](O)[C@H]1O)NC(=O)CCCCCCCCCc1ccccc1
active: [1] | [2] | [3] | [4]

CCCCCCCCCCCCCCCC[C@H](CO[C@H]1O[C@H](CO)[C@H](O)[C@H](O)[C@H]1O)NC(=O)CCCCCCCCCc1ccccc1
active: [5] | [6] | [3] | [7]

CCCCCCCCCCCCCCCCCCCCCCCCCC(=O)N[C@@H](CO[C@H]1O[C@H](CO)[C@H](O)[C@H](O)[C@H]1O)[C@H](O)[C@@H](O)CCCc1ccccc1
active: [1] | [2] | [3] | [4]

CCCCCCCCCCCCCCCCCCCCCCCCCC(=O)N[C@@H](CO[C@H]1O[C@H](CO)[C@H](O)[C@H](O)[C@H]1O)[C@H](O)[C@H](O)CCCCCCCCCCCCCC
active: [3]

CCCCCCCCCCCCCCCCCCCCCCCCCC(=O)N[C@H](CCCCCCCCCCCCCCCC)CO[C@H]1O[C@H](CO)[C@H](O)[C@H](O)[C@H]1O
active: [1] | [2] | [3] | [4]

CCCCCCCCCCCCCCCCCCCCCCCCCC(=O)N[C@@H](CO[C@H]1O[C@H](CO)[C@H](O)[C@H](O)[C@H]1O)[C@@H](O)CCCCCCCCCCCCCCC
active: [1] | [2] | [3] | [4]

CCCCCCCCCCCCCC[C@H](O)[C@H](O)[C@H](CO[C@H]1O[C@H](CO)[C@H](O)[C@H](O)[C@H]1O)NC(=O)CCCCCc1ccccc1
active: [1] | [2] | [3] | [4]

CCCCCCCCCCCCCCCCCCCCCCCCCC(=O)N[C@@H](CO[C@H]1O[C@H](CO)[C@H](O)[C@H](O)[C@H]1O)[C@H](O)[C@H](O)CCCc1ccccc1
active: [5] | [6] | [3] | [7]
